{
  "source": "ChEMBL document CHEMBL1932999",
  "about": "“Increased susceptibility to resveratrol of Helicobacter pylori strains isolated from patients with gastric carcinoma” (2011)",
  "key": {"[1]": {"tested_on": "Helicobacter pylori", "test": "Bactericidal activity against CagA-expressing Helicobacter pylori MDO21 isolated from chronic gastritis patient compound exposure followed by incubation on Columbia-blood agar plate for 3 to 5 days", "type": "functional, organism-based", "conditions": "TDE = time-dependent effect", "method_in_brief": "(§1)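 Broth microdilution MBC against clinical H. pylori isolates (cagA by PCR; stocks kept frozen in Columbia broth with 20% glycerol). Compound dissolved in water with 4% DMSO, filter-sterilized, double diluted in Brucella broth with 10% fetal bovine serum. Inoculum about 10^6 CFU/mL from 48 h microaerobic Brucella agar-BFS cultures. Plates held microaerobically at 37 °C for 24 and 48 h. Each well was then spotted onto Columbia-blood agar for 3-5 days. MBC is the lowest concentration giving no regrowth. Triplicate, mean ± SD.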"}, "[2]": {"tested_on": "Helicobacter pylori", "test": "Bactericidal activity against CagA-expressing Helicobacter pylori G27 isolated from chronic gastritis patient compound exposure followed by incubation on Columbia-blood agar plate for 3 to 5 days", "type": "functional", "conditions": "TDE = time-dependent effect", "method_in_brief": "as §1"}, "[3]": {"tested_on": "Helicobacter pylori", "test": "Antibacterial activity against CagA-expressing Helicobacter pylori 10Kb isolated from gastric carcinoma patient after 24 hrs compound exposure followed by incubation on Columbia-blood agar plate for 3 to 5 days", "type": "functional", "method_in_brief": "(§2)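 Compound dissolved in water with 4% DMSO, filter-sterilized, and serially twofold diluted in Brucella broth with 10% bovine fetal serum. Inoculum from 48 h microaerobic Brucella agar-BFS cultures, added at approximately 10^6 CFU/mL final. Broth incubated microaerobically at 37 °C for 24 or 48 h, then each dilution subcultured onto Columbia-blood agar. MBC is the lowest concentration with no growth on subculture. Triplicate; mean ± SD.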"}, "[4]": {"tested_on": "Helicobacter pylori", "test": "Antibacterial activity against CagA-deficient Helicobacter pylori 328 KM isolated from chronic gastritis patient after 24 hrs compound exposure followed by incubation on Columbia-blood agar plate for 3 to 5 days", "type": "functional", "method_in_brief": "as §2"}, "[5]": {"tested_on": "Helicobacter pylori", "test": "Antibacterial activity against CagA-expressing Helicobacter pylori MD6 isolated from chronic gastritis patient after 48 hrs compound exposure followed by incubation on Columbia-blood agar plate for 3 to 5 days", "type": "functional", "method_in_brief": "as §2"}, "[6]": {"tested_on": "Helicobacter pylori", "test": "Antibacterial activity against CagA-deficient Helicobacter pylori Ba142 isolated from chronic gastritis patient after 24 hrs compound exposure followed by incubation on Columbia-blood agar plate for 3 to 5 days", "type": "functional", "method_in_brief": "as §2"}, "[7]": {"tested_on": "Helicobacter pylori", "test": "Antibacterial activity against CagA-expressing Helicobacter pylori SI10 isolated from chronic gastritis patient after 48 hrs compound exposure followed by incubation on Columbia-blood agar plate for 3 to 5 days", "type": "functional", "method_in_brief": "as §1"}, "[8]": {"tested_on": "Helicobacter pylori", "test": "Antibacterial activity against CagA-expressing Helicobacter pylori Ma01 isolated from chronic gastritis patient after 24 hrs compound exposure followed by incubation on Columbia-blood agar plate for 3 to 5 days", "type": "functional", "method_in_brief": "as §2"}, "[9]": {"tested_on": "Helicobacter pylori", "test": "Bactericidal activity against CagA-deficient Helicobacter pylori G21b isolated from chronic gastritis patient compound exposure followed by incubation on Columbia-blood agar plate for 3 to 5 days", "type": "functional, organism-based", "conditions": "TDE = time-dependent effect", "method_in_brief": "as §1"}, "[10]": {"tested_on": "Helicobacter pylori", "test": "Antibacterial activity against CagA-expressing Helicobacter pylori 4Cb isolated from gastric carcinoma patient after 24 hrs compound exposure followed by incubation on Columbia-blood agar plate for 3 to 5 days", "type": "functional", "method_in_brief": "as §2"}, "[11]": {"tested_on": "Helicobacter pylori", "test": "Antibacterial activity against CagA-deficient Helicobacter pylori Ba142 isolated from chronic gastritis patient after 48 hrs compound exposure followed by incubation on Columbia-blood agar plate for 3 to 5 days", "type": "functional", "method_in_brief": "as §2"}, "[12]": {"tested_on": "Helicobacter pylori", "test": "Antibacterial activity against CagA-expressing Helicobacter pylori G20 isolated from chronic gastritis patient after 24 hrs compound exposure followed by incubation on Columbia-blood agar plate for 3 to 5 days", "type": "functional", "method_in_brief": "as §2"}, "[13]": {"tested_on": "Helicobacter pylori", "test": "Antibacterial activity against CagA-expressing Helicobacter pylori SI10 isolated from chronic gastritis patient after 24 hrs compound exposure followed by incubation on Columbia-blood agar plate for 3 to 5 days", "type": "functional", "method_in_brief": "as §1"}, "[14]": {"tested_on": "Helicobacter pylori", "test": "Antibacterial activity against CagA-expressing Helicobacter pylori MD6 isolated from chronic gastritis patient after 24 hrs compound exposure followed by incubation on Columbia-blood agar plate for 3 to 5 days", "type": "functional", "method_in_brief": "as §2"}, "[15]": {"tested_on": "Helicobacter pylori", "test": "Bactericidal activity against CagA-expressing Helicobacter pylori G39 isolated from chronic gastritis patient compound exposure followed by incubation on Columbia-blood agar plate for 3 to 5 days", "type": "functional, organism-based", "conditions": "TDE = time-dependent effect", "method_in_brief": "as §1"}, "[16]": {"tested_on": "Helicobacter pylori", "test": "Antibacterial activity against CagA-expressing Helicobacter pylori Ma01 isolated from chronic gastritis patient after 48 hrs compound exposure followed by incubation on Columbia-blood agar plate for 3 to 5 days", "type": "functional", "method_in_brief": "as §2"}, "[17]": {"tested_on": "Helicobacter pylori", "test": "Bactericidal activity against CagA-deficient Helicobacter pylori NS23 isolated from chronic gastritis patient compound exposure followed by incubation on Columbia-blood agar plate for 3 to 5 days", "type": "functional, organism-based", "conditions": "TDE = time-dependent effect", "method_in_brief": "as §1"}, "[18]": {"tested_on": "Helicobacter pylori", "test": "Antibacterial activity against CagA-expressing Helicobacter pylori 18C7 isolated from gastric carcinoma patient after 24 hrs compound exposure followed by incubation on Columbia-blood agar plate for 3 to 5 days", "type": "functional", "method_in_brief": "as §2"}, "[19]": {"tested_on": "Helicobacter pylori", "test": "Antibacterial activity against CagA-deficient Helicobacter pylori G50 isolated from chronic gastritis patient after 48 hrs compound exposure followed by incubation on Columbia-blood agar plate for 3 to 5 days", "type": "functional", "method_in_brief": "as §2"}, "[20]": {"tested_on": "Helicobacter pylori", "test": "Bactericidal activity against CagA-expressing Helicobacter pylori CCUG17874 isolated from chronic gastritis patient compound exposure followed by incubation on Columbia-blood agar plate for 3 to 5 days", "type": "functional, organism-based", "conditions": "TDE = time-dependent effect", "method_in_brief": "as §1"}, "[21]": {"tested_on": "Helicobacter pylori", "test": "Antibacterial activity against CagA-expressing Helicobacter pylori 17C7 isolated from gastric carcinoma patient after 24 hrs compound exposure followed by incubation on Columbia-blood agar plate for 3 to 5 days", "type": "functional", "method_in_brief": "as §2"}, "[22]": {"tested_on": "Helicobacter pylori", "test": "Antibacterial activity against CagA-expressing Helicobacter pylori 18C7 isolated from gastric carcinoma patient after 48 hrs compound exposure followed by incubation on Columbia-blood agar plate for 3 to 5 days", "type": "functional", "method_in_brief": "as §2"}, "[23]": {"tested_on": "Helicobacter pylori", "test": "Antibacterial activity against CagA-expressing Helicobacter pylori 10K isolated from gastric carcinoma patient after 48 hrs compound exposure followed by incubation on Columbia-blood agar plate for 3 to 5 days", "type": "functional", "method_in_brief": "as §2"}, "[24]": {"tested_on": "Helicobacter pylori", "test": "Antibacterial activity against CagA-expressing Helicobacter pylori 4Cb isolated from gastric carcinoma patient after 48 hrs compound exposure followed by incubation on Columbia-blood agar plate for 3 to 5 days", "type": "functional", "method_in_brief": "as §2"}, "[25]": {"tested_on": "Helicobacter pylori", "test": "Antibacterial activity against CagA-deficient Helicobacter pylori G50 isolated from chronic gastritis patient after 24 hrs compound exposure followed by incubation on Columbia-blood agar plate for 3 to 5 days", "type": "functional", "method_in_brief": "as §2"}, "[26]": {"tested_on": "Helicobacter pylori", "test": "Antibacterial activity against CagA-deficient Helicobacter pylori NS23 isolated from chronic gastritis patient after 48 hrs compound exposure followed by incubation on Columbia-blood agar plate for 3 to 5 days", "type": "functional", "method_in_brief": "as §2"}, "[27]": {"tested_on": "Helicobacter pylori", "test": "Antibacterial activity against CagA-expressing Helicobacter pylori 2Ca isolated from gastric carcinoma patient after 24 hrs compound exposure followed by incubation on Columbia-blood agar plate for 3 to 5 days", "type": "functional", "method_in_brief": "as §2"}, "[28]": {"tested_on": "Helicobacter pylori", "test": "Antibacterial activity against CagA-deficient Helicobacter pylori G204 isolated from chronic gastritis patient after 24 hrs compound exposure followed by incubation on Columbia-blood agar plate for 3 to 5 days", "type": "functional", "method_in_brief": "as §2"}, "[29]": {"tested_on": "Helicobacter pylori", "test": "Antibacterial activity against CagA-expressing Helicobacter pylori 17C7 isolated from gastric carcinoma patient after 48 hrs compound exposure followed by incubation on Columbia-blood agar plate for 3 to 5 days", "type": "functional", "method_in_brief": "as §2"}, "[30]": {"tested_on": "Helicobacter pylori", "test": "Antibacterial activity against CagA-deficient Helicobacter pylori G204 isolated from chronic gastritis patient after 48 hrs compound exposure followed by incubation on Columbia-blood agar plate for 3 to 5 days", "type": "functional", "method_in_brief": "as §2"}, "[31]": {"tested_on": "Helicobacter pylori", "test": "Bactericidal activity against CagA-deficient Helicobacter pylori 328 KM isolated from chronic gastritis patient compound exposure followed by incubation on Columbia-blood agar plate for 3 to 5 days", "type": "functional, organism-based", "conditions": "TDE = time-dependent effect", "method_in_brief": "as §1"}, "[32]": {"tested_on": "Helicobacter pylori", "test": "Bactericidal activity against CagA-expressing Helicobacter pylori G20 isolated from chronic gastritis patient compound exposure followed by incubation on Columbia-blood agar plate for 3 to 5 days", "type": "functional, organism-based", "conditions": "TDE = time-dependent effect", "method_in_brief": "as §1"}, "[33]": {"tested_on": "Helicobacter pylori", "test": "Antibacterial activity against CagA-expressing Helicobacter pylori 18K7 isolated from gastric carcinoma patient after 24 hrs compound exposure followed by incubation on Columbia-blood agar plate for 3 to 5 days", "type": "functional", "method_in_brief": "as §2"}, "[34]": {"tested_on": "Helicobacter pylori", "test": "Antibacterial activity against CagA-deficient Helicobacter pylori G21b isolated from chronic gastritis patient after 24 hrs compound exposure followed by incubation on Columbia-blood agar plate for 3 to 5 days", "type": "functional", "method_in_brief": "as §2"}},
  "data": [
    {"smiles": "Oc1ccc(/C=C/c2cc(O)cc(O)c2)cc1", "note": "[RESVERATROL]", "values": [
      {"measurement": "Activity", "setting": "[1]", "value": "tde"},
      {"measurement": "Activity", "setting": "[2]", "value": "tde"},
      {"measurement": "MBC", "setting": "[3]", "value": 147, "unit": "µg/mL"},
      {"measurement": "MBC", "setting": "[4]", "value": 147, "unit": "µg/mL"},
      {"measurement": "MBC", "setting": "[5]", "value": 295, "unit": "µg/mL"},
      {"measurement": "MBC", "setting": "[6]", "value": 295, "unit": "µg/mL"},
      {"measurement": "MBC", "setting": "[7]", "value": 295, "unit": "µg/mL"},
      {"measurement": "MBC", "setting": "[8]", "value": 589, "unit": "µg/mL"},
      {"measurement": "Activity", "setting": "[9]", "value": "tde"},
      {"measurement": "MBC", "setting": "[10]", "value": 147, "unit": "µg/mL"},
      {"measurement": "MBC", "setting": "[11]", "value": 295, "unit": "µg/mL"},
      {"measurement": "MBC", "setting": "[12]", "value": 1280, "unit": "µg/mL"},
      {"measurement": "MBC", "setting": "[13]", "value": 589, "unit": "µg/mL"},
      {"measurement": "MBC", "setting": "[14]", "value": 589, "unit": "µg/mL"},
      {"measurement": "Activity", "setting": "[15]", "value": "tde"},
      {"measurement": "MBC", "setting": "[16]", "value": 589, "unit": "µg/mL"},
      {"measurement": "Activity", "setting": "[17]", "value": "tde"},
      {"measurement": "MBC", "setting": "[18]", "value": 37, "unit": "µg/mL"},
      {"measurement": "MBC", "setting": "[19]", "value": 295, "unit": "µg/mL"},
      {"measurement": "Activity", "setting": "[20]", "value": "tde"},
      {"measurement": "MBC", "setting": "[21]", "value": 37, "unit": "µg/mL"},
      {"measurement": "MBC", "setting": "[22]", "value": 37, "unit": "µg/mL"},
      {"measurement": "MBC", "setting": "[23]", "value": 74, "unit": "µg/mL"},
      {"measurement": "MBC", "setting": "[24]", "value": 147, "unit": "µg/mL"},
      {"measurement": "MBC", "setting": "[25]", "value": 295, "unit": "µg/mL"},
      {"measurement": "MBC", "setting": "[26]", "value": 147, "unit": "µg/mL"},
      {"measurement": "MBC", "setting": "[27]", "value": 160, "unit": "µg/mL"},
      {"measurement": "MBC", "setting": "[28]", "value": 648, "unit": "µg/mL"},
      {"measurement": "MBC", "setting": "[29]", "value": 37, "unit": "µg/mL"},
      {"measurement": "MBC", "setting": "[30]", "value": 648, "unit": "µg/mL"},
      {"measurement": "Activity", "setting": "[31]", "value": "tde"},
      {"measurement": "Activity", "setting": "[32]", "value": "tde"},
      {"measurement": "MBC", "setting": "[33]", "value": 147, "unit": "µg/mL"},
      {"measurement": "MBC", "setting": "[34]", "value": 295, "unit": "µg/mL"}
    ]}
  ]
}
